Reference: paper PMC7106177 (International Immunopharmacology, 2004)
Values after ≈ are worked out from the molar mass of the structure shown.

Experiments:
Assay type in all cases: cell-based, human
[1] = test system: HFL-1 cells; test: cytotoxicity by LDH assay; conditions: calculated from LDH assay data; for CC30 (cytotoxicity), IL-8 condition: HFL-1, TNF-α stimuli for 24 h; for CC30 (cytotoxicity), eotaxin 1 condition: HFL-1, TNF-α/IL-4 stimuli for 48 h
Method in brief: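 LDH leakage is measured in supernatants from the same HFL-1 cultures under both stimulation conditions: TNF-α 10 ng/ml for 24 h, or TNF-α plus IL-4 20 U/ml for 48 h. Test compound is in 1% FBS medium, and final EtOH or DMSO is mostly below 0.1%. LDH is read with a commercial LDH cytotoxicity kit.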

[2] = test system: IL-8 mRNA in HFL-1 cells; test: RT-PCR analysis of IL-8 mRNA expression; conditions: TNF-α-stimulated HFL-1
[3] = test system: eotaxin 1 production in HFL-1 cells; test: eotaxin 1 production by TNF-α plus IL-4-stimulated HFL-1 cells; conditions: HFL-1, TNF-α/IL-4 stimuli for 48 h; calculated from ELISA data
Method in brief: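 Collagen-plated HFL-1 cells are seeded at 5×10^4/well and adhered overnight. Test compound in 1% FBS medium, or vehicle, is added, and the cells are then stimulated with TNF-α 10 ng/ml plus IL-4 20 U/ml for 48 h at 37 °C. Eotaxin 1 in the supernatant is quantified by sandwich ELISA, with samples at least in duplicate. Values are mean±S.D. of three independent experiments, compared by t-test, and IC50 is derived from the ELISA data.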

[4] = test system: IL-8 production in HFL-1 cells; test: IL-8 production by TNF-α-stimulated HFL-1 cells; conditions: for IL-8 production reduced to (% of stimulated control): 1000 μg/ml, P<0.001; for IL-8 production reduced to (% of stimulated control) / concentration at which significant inhibition of IL-8 production was observed: TNF-α 24 h; for concentration at which significant inhibition of IL-8 production was observed: P<0.01
Method in brief: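 HFL-1 fetal lung fibroblasts are grown in Ham's F-12 with 15% heat-inactivated FBS on collagen, then seeded at 5×10^4 cells/well and adhered overnight. Test compound is added in 1% FBS medium, with vehicle controls, followed by TNF-α 10 ng/ml for 24 h at 37 °C. Supernatant IL-8 is measured by sandwich ELISA, at least in duplicate. Data are mean±S.D. of three experiments, analysed by Student's t-test, with IC50 calculated from the ELISA data.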

[5] = test system: eotaxin 1 mRNA in HFL-1 cells; test: RT-PCR analysis of eotaxin 1 mRNA expression; conditions: TNF-α plus IL-4-stimulated HFL-1

Row | SMILES | CC30 (cytotoxicity), IL-8 condition [1] [µg/mL] | CC30 (cytotoxicity), eotaxin 1 condition [1] [µg/mL] | effect on IL-8 mRNA expression [2] | Eotaxin 1 IC50 [3] [µg/mL] | IL-8 production reduced to (% of stimulated control) [4] [%] | concentration at which significant inhibition of IL-8 production was observed [4] | doses needed to inhibit IL-8 and eotaxin 1 production ([4]; IL-8 and eotaxin 1 production, HFL-1) [mg/mL] | effect on eotaxin 1 mRNA expression [5] | IL-8 IC50 ([4]; HFL-1, TNF-α stimuli for 24 h, calculated from ELISA data) [µg/mL]
1 | CC1(C)[C@@H](O[C@H]2O[C@H](C(=O)O)[C@@H](O)[C@H](O)[C@H]2O[C@@H]2O[C@H](C(=O)O)[C@@H](O)[C@H](O)[C@H]2O)CC[C@]2(C)[C@H]3C(=O)C=C4[C@@H]5C[C@@](C)(C(=O)O)CC[C@]5(C)CC[C@@]4(C)[C@]3(C)CC[C@@H]12 [18α-GL, glycyrrhizin] | 330 (≈ 401 µM) | >1000 | did not indicate significant effect | 25 | 25 | more than 300 μg/ml | – | – | –
2 | CC1(C)[C@@H](O[C@H]2O[C@H](C(=O)O)[C@@H](O)[C@H](O)[C@H]2O[C@@H]2O[C@H](C(=O)O)[C@@H](O)[C@H](O)[C@H]2O)CC[C@]2(C)[C@H]3C(=O)C=C4[C@@H]5C[C@@](C)(C(=O)O)CC[C@]5(C)CC[C@@]4(C)[C@]3(C)CC[C@@H]12 [GL, Glycyrrhizin] | – | – | – | – | – | – | ~1 | – | –
3 | CC1(C)[C@@H](O[C@H]2O[C@H](C(=O)O)[C@@H](O)[C@H](O)[C@H]2O[C@@H]2O[C@H](C(=O)O)[C@@H](O)[C@H](O)[C@H]2O)CC[C@]2(C)[C@H]3C(=O)C=C4[C@@H]5C[C@@](C)(C(=O)O)CC[C@]5(C)CC[C@@]4(C)[C@]3(C)CC[C@@H]12 [18β-GL, glycyrrhizin] | >1000 | >1000 | – | >300 | 25 | more than 300 μg/ml | – | did not inhibit it at the same doses | 370
